Reference: PubChem BioAssay
Inconclusive results are not listed. Activity calls are given as the source filed them.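 Rule for the calls, unless noted: active = cell viability at or below a set limit in both duplicate runs, the limit being the all-compound median minus 4 SD (cut at about 23% in these data, passing the limit was not always enough); inconclusive = no clear call, values can overlap the other calls; inactive = the rest.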

Key:
[1] = OD615 S. cerevisiae growth inhibition, permissive medium, pilot counter-assay, permissive growth control for S. cerevisiae lifespan shortening project (AID 705;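 active = growth inhibition above 25% in both replicates, a cutoff set 3 SD above the mean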); conditions: OD615, 24 h, at 10 µM, active compounds read high
In short: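 System: S. cerevisiae with engineered DeaD lifespan system. Medium: SC raffinose/galactose permissive medium. Doses: single compound dose of 10 µM, 0.25% DMSO final. Schedule: 24 h exposure, 30 °C. Measured by: OD615 turbidity read. Read-out: growth inhibition.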

[2] = Restrictive medium S. cerevisiae growth inhibition, OD615, pilot screen of yeast lifespan reduction project, restrictive growth control (AID 706;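 active = growth inhibition above a set limit, 3 SD over mean compound inhibition, in both replicates, cut at about 43% in these data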;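 note: modified DeaD lifespan yeast strain shifted to restrictive glucose medium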); conditions: OD615, 48 h, at 10 µM, active compounds read high
In short: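 Assay system – genetically modified Saccharomyces cerevisiae, DeaD replicative lifespan assay strain · Medium – CSMM-D glucose medium · Doses – 10 µM compound, 0.25% DMSO · Times – 4 h pre-incubation, 48 h exposure at 30 °C · Signal – optical density at 615 nm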

[3] = viability gain of MRP-1-high H69AR cells under doxorubicin, pilot screen, MRP-1 activator project, CellTiter-Glo, duplicate (AID 807;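 active = viability increase at or above a cutoff of the median across tested compounds plus 3 SD, cut at about 8.5% in these data, passing the limit was not always enough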;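 note: compound pretreatment 18-22 h then 72 h combined with doxorubicin; 0% = doxorubicin alone and 100% = vehicle without doxorubicin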); conditions: H69AR viability with doxorubicin, CellTiter-Glo luminescence; at 10 µM; active compounds read high
[4] = growth suppression of beta-catenin knockout HCT116, pilot screen, human colon tumor cells (AID 823); conditions: CellTiter-Glo, 60 h, at 10 µM, active compounds read low;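 note: 0% = wells killed by 20 µM Hyamine and 100% = untreated DMSO cell wells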
[5] = growth suppression of PTEN-deleted HCT116, pilot screen, cell-based, HCT116 clonal line, CellTiter-Glo (AID 824;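 active = viability at or below 27.92% in each of two runs, the all-compound median minus 4 SD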;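 note: 0% = 20 µM Hyamine control and 100% = vehicle cell control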); conditions: 60 h, at 10 µM, active compounds read low
[6] = inhibitors of the yeast RAM network, pilot screen, dse1pr::URA3 reporter, 5-FOA selection (AID 869;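 active = inhibition over a set limit, the all-compound mean plus 3 SD, in both replicate runs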;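 note: 0% = DMSO wells with no growth and 100% = 10 µM 1-NA-PP1 with full growth; RAM network block rescues cells from 5-FOA so hits raise OD615 growth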); conditions: S. cerevisiae dse1pr::URA3 5-FOA growth, OD615, 2 d; at 10 µM; active compounds read high; strain carries analog-sensitive mutant Cbk1 kinase
[7] = RAM signaling pathway blockade in yeast – S. cerevisiae, Pdr1DBD-CYC8 efflux-inhibited sensitized strain, primary screen (AID 1298;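 active = RAM network inhibition above 8.4% in each of two replicates, 3 SD over the compound average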;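 note: 0% = DMSO untreated cells without growth and 100% = 10 µM 1-NA-PP1 full growth; higher means more yeast growth rescued from 5-FOA killing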); conditions: S. cerevisiae cbk1-as DSE1-URA3 strain, 5-FOA growth OD615, 2 d; at 50 µM; active compounds read high

CN1CCN(CCCNC(=O)c2cc3c(-c4ccc(Cl)cc4)nn(C)c3s2)CC1
inactive: growth inhibition [1] -8.24% | growth inhibition [2] -2.25% | viability increase [3] -8.21% | inhibition [6] 0.445% | RAM network inhibition [7] 0.92%
active: viability [4] 2.18% | viability [5] 2%

CCOC(=O)c1ccc(NC(=O)c2nccnc2C(=O)O)cc1
inactive: growth inhibition [1] -4.96% | growth inhibition [2] -2.24% | viability increase [3] -1.42% | viability [4] 98.1% | viability [5] 96.6% | inhibition [6] 1.07% | RAM network inhibition [7] -0.42%

CCOC(=O)c1ccc(N2CSC3=C(C#N)C(c4cccs4)CC(=O)N3C2)cc1 (configuration not stated)
inactive: growth inhibition [1] 6.68% | growth inhibition [2] 28.2% | viability increase [3] -1.48% | viability [4] 103% | viability [5] 85.3% | inhibition [6] 1.52% | RAM network inhibition [7] 2.37%

COc1ccc(NC(=O)C2CCN(S(=O)(=O)c3cccc4cccnc34)CC2)cc1
inactive: growth inhibition [1] -4.51% | growth inhibition [2] 3.15% | viability increase [3] 1.75% | viability [4] 102% | viability [5] 101% | inhibition [6] 2.21% | RAM network inhibition [7] 0.67%

CCCc1ccc2c(N)c(C#N)sc2n1
inactive: growth inhibition [1] -9.88% | growth inhibition [2] 2.12% | viability increase [3] 0.61% | viability [4] 111% | viability [5] 104% | inhibition [6] 0.235% | RAM network inhibition [7] -0.37%

Cc1ccc(C)c(NC(=O)CS(=O)(=O)c2c[nH]c3ccccc23)c1
inactive: growth inhibition [1] -9.01% | growth inhibition [2] -31.9% | viability increase [3] -2.95% | viability [4] 96.5% | viability [5] 93.5% | inhibition [6] 2.13% | RAM network inhibition [7] -0.27%

CCCc1[nH]nc2c1C(C1CCCCC1)C(C#N)=C(N)O2 (configuration not stated)
inactive: growth inhibition [1] -4.03% | growth inhibition [2] -0.785% | viability increase [3] -6.54% | inhibition [6] 2.06% | RAM network inhibition [7] 1.58%
active: viability [4] 12.5% | viability [5] 21.4%

C=C(C)Cn1c(NCCC)nc2c1c(=O)n(C)c(=O)n2C
inactive: growth inhibition [1] -9.8% | growth inhibition [2] -3.75% | viability increase [3] -0.51% | viability [4] 98% | viability [5] 95.2% | inhibition [6] 2.74% | RAM network inhibition [7] 1.36%

CCS(=O)(=O)NCC(c1cccnc1)N1CCN(c2ccccc2OC)CC1 (configuration not stated)
inactive: growth inhibition [1] -2.57% | growth inhibition [2] -3.32% | viability increase [3] -0.33% | viability [4] 98.3% | viability [5] 105% | inhibition [6] 1.11% | RAM network inhibition [7] 3.37%

CCCc1cc(C(=O)NCc2ccc(OC)cc2)no1
inactive: growth inhibition [1] -7.46% | growth inhibition [2] 18.4% | viability increase [3] -0.95% | viability [4] 107% | viability [5] 99.3% | inhibition [6] 1.78% | RAM network inhibition [7] -0.68%

Cc1cc2c(cc(C(=O)N3CCC(C(=O)NC4CCCC4)CC3)n2Cc2c(F)cccc2Cl)o1
inactive: growth inhibition [1] -3.7% | growth inhibition [2] -5.26% | viability increase [3] -1.51% | viability [4] 62% | viability [5] 54.8% | inhibition [6] 0.72% | RAM network inhibition [7] 3.45%

Cc1cccc(OCC2=N/C(=C\N(C)C)C(=O)O2)c1
inactive: growth inhibition [1] -21.7% | growth inhibition [2] -9.04% | viability increase [3] -0.64% | viability [4] 97.2% | viability [5] 91.3% | inhibition [6] 1.48% | RAM network inhibition [7] 2.9%

CCOC(=O)c1c(NC(=O)c2cccs2)sc2c1CCCC2
inactive: growth inhibition [1] -6.96% | growth inhibition [2] -21.1% | viability increase [3] -4.82% | viability [4] 101% | viability [5] 83.5% | inhibition [6] 3.56% | RAM network inhibition [7] 8%

O=C1CC(C(=O)Nc2nccs2)C(c2ccccc2)O1 (configuration not stated)
inactive: growth inhibition [1] -4.84% | growth inhibition [2] -14.8% | viability increase [3] -0.76% | viability [4] 107% | viability [5] 99.3% | inhibition [6] 0.94% | RAM network inhibition [7] 0.09%

CCOC(=O)CN1CC23C=CC(O2)C(C(=O)N2CCN(c4ccc(F)cc4)CC2)C3C1=O (configuration not stated)
inactive: growth inhibition [1] 7.71% | growth inhibition [2] 5.64% | viability increase [3] -2.12% | viability [4] 86.7% | viability [5] 93.2% | inhibition [6] 1.45% | RAM network inhibition [7] -0.56%

CCOC(=O)Nc1ccccc1C(=O)N1CCOCC1
inactive: growth inhibition [1] -8.68% | growth inhibition [2] -2.7% | viability increase [3] -0.42% | viability [4] 97.5% | viability [5] 98% | inhibition [6] 1.89% | RAM network inhibition [7] 2.52%

O=S(=O)(Nc1ccc(-c2nc3cccnc3s2)cc1)c1cccs1
inactive: growth inhibition [1] -4.44% | growth inhibition [2] -6.65% | viability increase [3] -1.73% | viability [4] 110% | viability [5] 95.6% | inhibition [6] 1.79% | RAM network inhibition [7] 3.74%

c1ccc(Cn2ncc3ccccc32)cc1
inactive: growth inhibition [1] -3.05% | growth inhibition [2] 4.4% | viability increase [3] -1.05% | viability [4] 94.8% | viability [5] 98% | inhibition [6] -0.165% | RAM network inhibition [7] -0.97%

CCOC(=O)Cc1csc(NC(=O)CN(C)S(=O)(=O)c2cccc3cccnc23)n1
inactive: growth inhibition [1] -11.1% | growth inhibition [2] -7.54% | viability increase [3] -4.61% | viability [4] 93.5% | viability [5] 81.7% | inhibition [6] 1.14% | RAM network inhibition [7] 4.44%

COc1ccc(Cl)cc1N(CC(=O)N1CCC(C)CC1)S(C)(=O)=O
inactive: growth inhibition [1] 5.7% | growth inhibition [2] 0.85% | viability increase [3] -1.75% | viability [4] 96.6% | viability [5] 92.7% | inhibition [6] 0.155% | RAM network inhibition [7] 1.72%

C=C(C)CSc1nnc(-c2ccc(OC)c(OC)c2)n1N
inactive: growth inhibition [1] 11.8% | growth inhibition [2] 7.34% | viability increase [3] -0.31% | viability [4] 96% | viability [5] 99.2% | inhibition [6] -0.36% | RAM network inhibition [7] 3.74%

O=C(NCc1ccc2c(c1)OCO2)Oc1ccccc1
inactive: growth inhibition [1] -1.34% | growth inhibition [2] 7.08% | viability increase [3] 0.33% | viability [4] 96.9% | viability [5] 101% | inhibition [6] 1.32% | RAM network inhibition [7] 2.53%

Cc1cc(C)c(C#N)c(Oc2ccc(O)cc2)n1
inactive: growth inhibition [1] -14.7% | growth inhibition [2] -10.3% | viability increase [3] -2.42% | viability [4] 98.7% | viability [5] 90.9% | inhibition [6] 2.56% | RAM network inhibition [7] 2.67%

Cc1ccc2oc(=O)c3cc(C(=O)N4CCN(C(=O)c5ccco5)CC4)sc3c2c1
inactive: growth inhibition [1] -9.32% | growth inhibition [2] -1.79% | viability increase [3] -2.75% | viability [4] 102% | viability [5] 99.5% | inhibition [6] 2.8% | RAM network inhibition [7] 3.77%

COC(=O)C1=CN(CCCN2CCCC2=O)C=C(C(=O)OC)C1c1ccccc1C(F)(F)F
inactive: growth inhibition [1] -10% | growth inhibition [2] 1.3% | viability increase [3] -6.27% | viability [4] 39.6% | viability [5] 35.7% | inhibition [6] 0.125% | RAM network inhibition [7] 1.94%

COc1cc(C)c(N(C(C)=O)c2ccccc2)c(C)c1
inactive: growth inhibition [1] -10.7% | growth inhibition [2] -17.4% | viability increase [3] -0.85% | viability [4] 92.2% | viability [5] 87.3% | inhibition [6] 1.97% | RAM network inhibition [7] 5.22%

CN(C)C1NC(=O)c2cc(-c3ccccc3)sc2N1 (configuration not stated)
inactive: growth inhibition [1] -5.92% | growth inhibition [2] -10.2% | viability increase [3] -0.01% | viability [4] 102% | viability [5] 104% | inhibition [6] 0.135% | RAM network inhibition [7] 2.33%

COc1ccc(S(=O)(=O)N2CCN(c3c(C)cccc3C)CC2)cc1OC
inactive: growth inhibition [1] -1.27% | growth inhibition [2] -7.95% | viability increase [3] -1% | viability [4] 78.2% | viability [5] 74.4% | inhibition [6] 0.435% | RAM network inhibition [7] 10.8%

Cc1ccn2cc(CCNC(=O)c3ccc(Br)o3)nc2c1
inactive: growth inhibition [1] -10.6% | growth inhibition [2] -12.7% | viability increase [3] -0.26% | viability [4] 93.8% | viability [5] 95.4% | inhibition [6] 3.01% | RAM network inhibition [7] 4.83%

CCCC1(C(=O)O)NC(c2cccc(OC)c2O)C2C(=O)N(c3ccccc3)C(=O)C21 (configuration not stated)
inactive: growth inhibition [1] -0.085% | growth inhibition [2] -4.29% | viability increase [3] -0.36% | viability [4] 96.4% | viability [5] 97.4% | inhibition [6] 0.49% | RAM network inhibition [7] -0.78%

Cc1ccccc1-c1nnc(-c2ccccc2)o1
inactive: growth inhibition [1] -0.03% | growth inhibition [2] -4.75% | viability increase [3] -4.15% | viability [4] 80.9% | viability [5] 83.1% | inhibition [6] 1.82% | RAM network inhibition [7] 0.2%

COc1ccc(CNC(=O)CN(c2cc(C)cc(C)c2)S(=O)(=O)c2c(C)noc2C)cc1
inactive: growth inhibition [1] -24.7% | growth inhibition [2] -27.1% | viability increase [3] -4.08% | viability [4] 97.1% | viability [5] 89.2% | inhibition [6] 1.92% | RAM network inhibition [7] 3.21%

C=C(C)CSc1nc2c(c(=O)[nH]c(=O)n2C)n1Cc1ccccc1
inactive: growth inhibition [1] -16.7% | growth inhibition [2] -22.9% | viability increase [3] 3.2% | viability [4] 83.8% | viability [5] 78.3% | inhibition [6] 2.96% | RAM network inhibition [7] 7.74%

CCOC(=O)c1nn(-c2ccc3c(c2)CCN3C(C)=O)cc1O
inactive: growth inhibition [1] -3.56% | growth inhibition [2] -5.95% | viability increase [3] -1.4% | viability [4] 101% | viability [5] 92.7% | inhibition [6] 0.375% | RAM network inhibition [7] 3.05%

CC(=O)N1CCc2c(sc(NC(=O)c3ccc4c(c3)OCCO4)c2C#N)C1
inactive: growth inhibition [1] -0.37% | growth inhibition [2] -8.73% | viability increase [3] -6.36% | viability [4] 35% | viability [5] 35.4% | inhibition [6] 2.62% | RAM network inhibition [7] 4.02%

CC1CN(C2CC(C)(C)NC(C)(C)C2)CCC1=O (configuration not stated)
inactive: growth inhibition [1] -5.84% | growth inhibition [2] -0.43% | viability increase [3] 1.05% | viability [4] 96.7% | viability [5] 100% | inhibition [6] -0.505% | RAM network inhibition [7] 5.32%
